Assay [1] relates to L6. The experiment in a line: Inhibition of cholesterol synthesis in L6 myocytes. Type of assay: functional, cell-based. As to conditions: Rattus norvegicus.
Assay [2] is described as follows: Inhibition of cholesterol synthesis in rat hepatocytes. Conditions: Hepatocyte. Type of assay: functional, cell-based.
In assay [3] the target is T1, 3-hydroxy-3-methylglutaryl-coenzyme A reductase (Rattus norvegicus, UniProt P51639).
T1 sequence (P51639 whole entry): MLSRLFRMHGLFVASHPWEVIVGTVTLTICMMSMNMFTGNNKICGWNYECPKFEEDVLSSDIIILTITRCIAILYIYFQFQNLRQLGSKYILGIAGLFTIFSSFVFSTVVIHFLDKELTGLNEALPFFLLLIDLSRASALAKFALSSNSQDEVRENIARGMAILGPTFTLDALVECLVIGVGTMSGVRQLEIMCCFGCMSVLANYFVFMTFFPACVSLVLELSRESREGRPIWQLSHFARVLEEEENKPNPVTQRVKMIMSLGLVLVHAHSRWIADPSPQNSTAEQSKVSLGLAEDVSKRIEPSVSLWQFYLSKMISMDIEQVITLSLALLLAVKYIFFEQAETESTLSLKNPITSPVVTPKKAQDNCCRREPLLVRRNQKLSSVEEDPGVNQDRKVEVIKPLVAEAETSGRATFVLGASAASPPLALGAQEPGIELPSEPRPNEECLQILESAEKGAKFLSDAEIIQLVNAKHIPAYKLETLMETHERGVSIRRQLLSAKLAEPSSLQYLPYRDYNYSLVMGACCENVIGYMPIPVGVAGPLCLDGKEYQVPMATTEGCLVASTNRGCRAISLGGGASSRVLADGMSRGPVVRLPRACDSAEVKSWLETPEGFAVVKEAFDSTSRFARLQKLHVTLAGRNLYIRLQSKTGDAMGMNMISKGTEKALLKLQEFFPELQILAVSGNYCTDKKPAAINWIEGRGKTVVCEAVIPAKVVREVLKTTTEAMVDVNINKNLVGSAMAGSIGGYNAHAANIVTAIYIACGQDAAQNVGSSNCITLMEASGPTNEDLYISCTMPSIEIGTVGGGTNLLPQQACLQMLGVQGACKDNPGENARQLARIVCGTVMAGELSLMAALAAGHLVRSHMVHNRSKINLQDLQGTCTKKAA
As to the kind of experiment: Inhibition of HMG-CoA reductase in rat liver microsomes. Also on record: species or system Microsome. Background: Liver microsomes are vesicles of endoplasmic reticulum, rich in cytochrome P450 enzymes.

Assay [4] deals with Hamster. As to the kind of experiment: Inhibition of cholesterol synthesis in hamster at 10 mg/kg, po after 4 to 6 hrs relative to control. Type of assay: functional, Cricetinae. Details: scale not given: the % may be the effect or the level left. In a few lines: (§1)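 Male Syrian Golden hamsters received a single oral 10 mg/kg dose. A bolus of sodium 14C-acetate was given at 2, 3 or 4 h post-dose, giving 2–4, 3–5 and 4–6 h windows. Label incorporated into plasma cholesterol was measured over the following 2 h. Results are reported as percent change in incorporation relative to vehicle-dosed animals.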

Assay [5] deals with Hamster. As to the kind of experiment: Inhibition of cholesterol synthesis in hamster at 10 mg/kg, po after 2 to 4 hrs relative to control. Type of assay: functional, Cricetinae. Details: scale not given: the % may be the effect or the level left. In a few lines:
as §1

With `Cc1ccc(CN(C)C(=O)c2nn(-c3ccc(F)cc3)c(OC[C@@H](O)C[C@@H](O)CC(=O)O)c2C(C)C)cc1`, the half-maximal inhibitory concentration (IC50) in assay [1] amounted to 1250 nM; in assay [2], 1.2 nM; in assay [3], 37 nM.

As for `Cc1ccc(CNC(=O)c2nn(-c3ccc(F)cc3)c(OC[C@@H](O)C[C@@H](O)CC(=O)O)c2C(C)C)cc1`, the Activity is reported as 9% in assay [4] and -30% in assay [5]. For the same compound, the half-inhibitory concentration (IC50) in assay [1] stood at 2110 nM; in assay [2], 1.8 nM; in assay [3], 15 nM.

Consider `Cc1ccccc1CNC(=O)c1nn(-c2ccc(F)cc2)c(OC[C@@H](O)C[C@@H](O)CC(=O)O)c1C(C)C`, for which, in assay [4], the Activity is 39%. Moreover, the IC50 came to 2850 nM in assay [1], 0.88 nM in assay [2] and 17 nM in assay [3].

With `COc1cc(CN(C)C(=O)c2nn(-c3ccc(F)cc3)c(OC[C@@H](O)C[C@@H](O)CC(=O)O)c2C(C)C)cc(OC)c1`, the half-inhibitory concentration (IC50) in assay [2] was found to be 7.1 nM; in assay [3] it was 43 nM.

Take `CC(C)c1c(C(=O)N(C)Cc2cccc(F)c2)nn(-c2ccc(F)cc2)c1OC[C@@H](O)C[C@@H](O)CC(=O)O`: the Activity in assay [4] is -1%; in assay [5], -41%. In addition, the IC50 in assay [1] is 2470 nM; in assay [2], 1.9 nM; in assay [3], 14 nM.

In the case of `Cc1cccc(CN(C)C(=O)c2nn(-c3ccc(F)cc3)c(OC[C@@H](O)C[C@@H](O)CC(=O)O)c2C(C)C)c1`, the IC50 in assay [1] was determined as 18500 nM; in assay [2], 2.5 nM; in assay [3] it was 37 nM.

In the case of `CC(C)c1c(C(=O)N(C)Cc2cccc(C(F)(F)F)c2)nn(-c2ccc(F)cc2)c1OC[C@@H](O)C[C@@H](O)CC(=O)O`, the IC50 in assay [2] is 12 nM; in assay [3], 31 nM.

Take `COc1cccc(CN(C)C(=O)c2nn(-c3ccc(F)cc3)c(OC[C@@H](O)C[C@@H](O)CC(=O)O)c2C(C)C)c1`: the Activity in assay [4] came out at 53%. For the same compound, the concentration for half-maximal inhibition (IC50) worked out at 9460 nM in assay [1], 1.6 nM in assay [2] and 21 nM in assay [3].

For `CC(C)c1c(C(=O)N(C)Cc2ccc(F)cc2)nn(-c2ccc(F)cc2)c1OC[C@@H](O)C[C@@H](O)CC(=O)O`, the Activity in assay [4] is 91%. In addition, the IC50 was determined as 2800 nM in assay [1], 3.8 nM in assay [2] and 18 nM in assay [3].

For the compound `CC(C)c1c(C(=O)NCCc2ccccc2)nn(-c2ccc(F)cc2)c1OC[C@@H](O)C[C@@H](O)CC(=O)O`, the half-maximal inhibitory concentration (IC50) in assay [1] was 760 nM; in assay [2] it was 14 nM; in assay [3], 15 nM.

Take `CC(C)c1c(C(=O)NCC2CCCCC2)nn(-c2ccc(F)cc2)c1OC[C@@H](O)C[C@@H](O)CC(=O)O`: the IC50 stood at 56 nM in assay [2] and 17 nM in assay [3].

As to `CCCCNC(=O)c1nn(-c2ccc(F)cc2)c(OC[C@@H](O)C[C@@H](O)CC(=O)O)c1C(C)C`, the IC50 stood at 39 nM in assay [2] and 76 nM in assay [3].

For `COc1ccc(CNC(=O)c2nn(-c3ccc(F)cc3)c(OC[C@@H](O)C[C@@H](O)CC(=O)O)c2C(C)C)cc1`, the IC50 in assay [2] is 37 nM; in assay [3] it was 12 nM.

For the compound `COc1cccc(CNC(=O)c2nn(-c3ccc(F)cc3)c(OC[C@@H](O)C[C@@H](O)CC(=O)O)c2C(C)C)c1`, the Activity in assay [4] turned out to be 37%. For the same compound, the values for the IC50 in assay [1], in assay [2] and in assay [3] were 8750 nM, 8.4 nM and 16 nM, respectively.

For `CC(C)c1c(C(=O)N2CCC[C@H](c3ccccc3)C2)nn(-c2ccc(F)cc2)c1OC[C@@H](O)C[C@@H](O)CC(=O)O`, the IC50 in assay [1] is 1110 nM; in assay [2], 1.5 nM; in assay [3] it was 4.8 nM. In assay [5], the Activity is recorded as -15%.

With `CC(C)c1c(C(=O)NCc2ccccn2)nn(-c2ccc(F)cc2)c1OC[C@@H](O)C[C@@H](O)CC(=O)O`, the half-maximal inhibitory concentration (IC50) in assay [2] turned out to be 7.5 nM; in assay [3], 25 nM.

On to `CC(C)c1c(C(=O)NCc2ccccc2)nn(-c2ccc(F)cc2)c1OC[C@@H](O)C[C@@H](O)CC(=O)O`, for which, in assay [4], the Activity is on record as 41%. Further, the values for the IC50 in assay [1], in assay [2] and in assay [3] were 880 nM, 14 nM and 3.8 nM, respectively.

Regarding `CC(C)c1c(C(=O)N(C)Cc2ccccc2)nn(-c2ccc(F)cc2)c1OC[C@@H](O)C[C@@H](O)CC(=O)O`, the Activity in assay [4] is on record as 26%; in assay [5], -49%. The IC50 in assay [1] was found to be 6720 nM; in assay [2] it was 1.1 nM; in assay [3] it was 5.2 nM.

Take `CC(C)c1c(C(=O)NCc2cccc(F)c2F)nn(-c2ccc(F)cc2)c1OC[C@@H](O)C[C@@H](O)CC(=O)O`: the concentration for half-maximal inhibition (IC50) in assay [1] is 120 nM; in assay [2] it was 19 nM; in assay [3] it was 2 nM.

For `CC(C)c1c(C(=O)N(C)Cc2cccc(F)c2F)nn(-c2ccc(F)cc2)c1OC[C@@H](O)C[C@@H](O)CC(=O)O`, the IC50 in assay [1] is 860 nM; in assay [2], 2.8 nM; in assay [3], 14 nM.

For the compound `Cc1ccc(CNC(=O)c2nn(-c3ccc(F)cc3)c(CC[C@@H](O)C[C@@H](O)CC(=O)O)c2C(C)C)cc1`, the Activity was -15% in assay [4] and -74% in assay [5]. Further, the half-inhibitory concentration (IC50) was found to be 800 nM in assay [1], 1.1 nM in assay [2] and 2.5 nM in assay [3].

On to `CC(C)c1c(C(=O)NCc2ccccc2Cl)nn(-c2ccc(F)cc2)c1OC[C@@H](O)C[C@@H](O)CC(=O)O`, for which the values for the IC50 in assay [1], in assay [2] and in assay [3] were 8450 nM, 76 nM and 9.5 nM, respectively.

For the compound `COc1ccccc1CNC(=O)c1nn(-c2ccc(F)cc2)c(OC[C@@H](O)C[C@@H](O)CC(=O)O)c1C(C)C`, the 50% inhibitory concentration (IC50) turned out to be 83 nM in assay [2] and 22 nM in assay [3].

Turning to `CCOc1cccc(CN(C)C(=O)c2nn(-c3ccc(F)cc3)c(OC[C@@H](O)C[C@@H](O)CC(=O)O)c2C(C)C)c1`, the concentration for half-maximal inhibition (IC50) in assay [1] was 3550 nM; in assay [2] it was 2.8 nM; in assay [3], 16 nM.

As for `CC(C)c1c(C(=O)N(C)[C@H](C)c2ccccc2)nn(-c2ccc(F)cc2)c1OC[C@@H](O)C[C@@H](O)CC(=O)O`, the half-inhibitory concentration (IC50) in assay [2] is 11 nM; in assay [3] it was 21 nM.

With `Cc1cccc(CNC(=O)c2nn(-c3ccc(F)cc3)c(OC[C@@H](O)C[C@@H](O)CC(=O)O)c2C(C)C)c1`, the results for the concentration for half-maximal inhibition (IC50) in assay [1], in assay [2] and in assay [3] were 280 nM, 0.99 nM and 4.9 nM, respectively.

With `CC(C)c1c(C(=O)NCc2cccc(Cl)c2)nn(-c2ccc(F)cc2)c1OC[C@@H](O)C[C@@H](O)CC(=O)O`, the figures for the half-maximal inhibitory concentration (IC50) in assay [2] and in assay [3] were 9.9 nM and 5.4 nM, respectively.

Turning to `CC(C)c1c(C(=O)N2CCCCC2)nn(-c2ccc(F)cc2)c1OC[C@@H](O)C[C@@H](O)CC(=O)O`, the half-inhibitory concentration (IC50) worked out at 32200 nM in assay [1], 3.8 nM in assay [2] and 47 nM in assay [3].

With `CC(C)c1c(C(=O)N(C)Cc2ccccc2)nn(-c2ccc(F)cc2)c1CC[C@@H](O)C[C@@H](O)CC(=O)O`, the figures for the Activity in assay [4] and in assay [5] were -16% and -61%, respectively. The values for the IC50 in assay [1], in assay [2] and in assay [3] were 2870 nM, 0.31 nM and 6.2 nM, respectively.

On to `CC(C)c1c(C(=O)N(C)Cc2cccc(F)c2)nn(-c2ccc(F)cc2)c1CC[C@@H](O)C[C@@H](O)CC(=O)O`, for which the Activity in assay [4] is given as -12%; in assay [5], -66%. Besides, the half-inhibitory concentration (IC50) turned out to be 1900 nM in assay [1], 0.16 nM in assay [2] and 4.1 nM in assay [3].

Regarding `CC(C)c1c(C(=O)NCc2ccc(Cl)cc2)nn(-c2ccc(F)cc2)c1OC[C@@H](O)C[C@@H](O)CC(=O)O`, the IC50 worked out at 44 nM in assay [2] and 6.7 nM in assay [3].

For the compound `CCN(Cc1ccccc1)C(=O)c1nn(-c2ccc(F)cc2)c(OC[C@@H](O)C[C@@H](O)CC(=O)O)c1C(C)C`, the concentration for half-maximal inhibition (IC50) in assay [1] was found to be 2660 nM; in assay [2] it was 4.7 nM; in assay [3], 14 nM.

Consider `CC(C)c1c(C(=O)N2CCCC2c2ccccc2)nn(-c2ccc(F)cc2)c1OC[C@@H](O)C[C@@H](O)CC(=O)O` (some centres not stated), for which the values for the half-maximal inhibitory concentration (IC50) in assay [1], in assay [2] and in assay [3] were 4340 nM, 8 nM and 14 nM, respectively.

For the compound `CC(C)c1nc(N(C)S(C)(=O)=O)nc(-c2ccc(F)cc2)c1/C=C/[C@@H](O)C[C@@H](O)CC(=O)O` [ROSUVASTATIN], the Activity in assay [4] is -46%; in assay [5], -76%. Also, the values for the IC50 in assay [1], in assay [2] and in assay [3] were 210 nM, 0.23 nM and 2.1 nM, respectively.

What is called IC50 is the midpoint of a concentration-inhibition curve.

Values taken from ChEMBL document CHEMBL1139802, “Pyrazole inhibitors of HMG-CoA reductase: an attempt to dramatically reduce synthetic complexity through minimal analog re-design” (Bioorg Med Chem Lett, 2007).
